# Laboratory results taken from ChEMBL document CHEMBL4024713, “Novel aryl piperazines for alleviation of 'andropause' associated prostatic disorders and depression” (Eur J Med Chem, 2017).
# Active and inactive are the calls of the source. The calls are words filed in the database; no cut-off is given here.
# Experiments:
# LNCaP = assay: Cytotoxicity against human LNCAP cells after 24 hrs by MTT assay; format: functional, cell-based
# PC-3 = assay: Cytotoxicity against human PC3 cells after 24 hrs by MTT assay; format: functional, cell-based; details: PC-3, 24 h
# DU-145 = assay: Cytotoxicity against human DU145 cells after 24 hrs by MTT assay; format: functional, cell-based; details: DU-145, 24 h
# Rattus norvegicus [1] = assay: Anti-androgenic activity in citral-induced prostatic hyperplasia Sprague-Dawley rat model assessed as prostate weight at 10 mg/kg, po administered once daily coadministered with citral for 21 days measured 24 hrs last post dose (reference value: 100%); format: functional
# Outline: (§1)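 Adult male Sprague-Dawley rats (250-280 g, n = 5), citral 100 mg/kg orally once daily for 28 days. From day 8, compound or flutamide at 10 mg/kg orally once daily for the remaining 21 days. Prostate weight is expressed relative to the citral group (100%). Prostates fixed in 10% formalin; 5 μ sections stained with H&E, examined by light microscopy.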
# Rattus norvegicus [2] = assay: Toxicity in citral-induced prostatic hyperplasia Sprague-Dawley rat model assessed as effect on seminal vesicle weight at 10 mg/kg, po administered once daily coadministered with citral for 21 days measured 24 hrs last post dose; format: organism-based; details: in vivo
# Rattus norvegicus [3] = assay: Toxicity in citral-induced prostatic hyperplasia Sprague-Dawley rat model assessed as effect on testis weight at 10 mg/kg, po administered once daily coadministered with citral for 21 days measured 24 hrs last post dose; format: organism-based; details: in vivo
# Rattus norvegicus [4] = assay: Toxicity in citral-induced prostatic hyperplasia Sprague-Dawley rat model assessed as effect on epididymis weight at 10 mg/kg, po administered once daily coadministered with citral for 21 days measured 24 hrs last post dose; format: organism-based; details: in vivo
# Rattus norvegicus [5] = assay: Anti-androgenic activity in citral-induced prostatic hyperplasia Sprague-Dawley rat model assessed increase in distinction between stromal and acinar compartments at 10 mg/kg, po administered once daily coadministered with citral for 21 days measured 24 hrs last post dose by hematoxyline and eosin stainig based light microscopic analysis; format: functional, organism-based; outline: as §1
# Mus musculus [6] = assay: Anti-depressant like activity in Swiss albino mouse assessed as reduction in immobility time at 20 mg/kg, po administered 60 mins prior to test measured for 5 mins by forced swim test relative to control; format: functional; design: scale not given: the % may be the effect or the level left
# Outline: (§2)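 Male Swiss albino mice (20-25 g); compound 20 mg/kg, imipramine 60 mg/kg or fluoxetine 20 mg/kg given orally in 1% gum acacia (10 mL/kg). After 60 min: 15 min pre-swim in a water cylinder (10 cm depth, 25 ± 1 °C), then retest at 24 h. Immobility recorded for 5 min after 1 min acclimatization; N = 7-9, mean ± SEM, unpaired t-test.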
# Mus musculus [7] = assay: Anti-depressant like activity in Swiss albino mouse assessed as reduction in immobility time at 20 mg/kg, po measured for 5 mins by tail suspension test; format: functional, organism-based
# Outline: (§3)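 Male Swiss albino mice dosed orally in 1% gum acacia; imipramine as standard. Each mouse suspended by the tail with tape to a horizontal bar 60 cm above the table. Immobility (no limb or body movement other than respiration) recorded for 5 min after 1 min acclimatization; N = 5.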
# Mus musculus [8] = assay: Toxicity in Swiss albino mouse assessed as effect on locomotor activity at 20 mg/kg, po measured at 5 mins interval for 90 mins by open field test; format: organism-based; details: in vivo
# Outline: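 Male Swiss albino mice in an activity chamber, infrared beam-break counting over 24 intervals of 5 min (120 min). Oral dosing after the 6th interval; six animals per group.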
# Mus musculus [9] = assay: Toxicity in Swiss albino mouse assessed as latency time to fall at 20 mg/kg, po measured at 1 hr interval for 4 hrs by rotarod test; format: organism-based; details: in vivo
# Outline: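 Mice trained on the rotarod (5 to 10 rpm), 2 min trials, 3 per day for two days. On day 3, tested before oral dosing and at 1, 2, 3 and 4 h after, recording latency to fall.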
# [10] = biological target: T1, Alpha-1A adrenergic receptor (Homo sapiens) (UniProt P35348); assay: Antagonist activity at recombinant human alpha1a adrenergic receptor expressed in human Chem1 cell membrane assessed as reduction in ephinephrine-induced calcium mobilization at 1 uM by fluoforte dye based fluorescence assay relative to ephinephrine; format: functional
# T1 sequence (whole entry): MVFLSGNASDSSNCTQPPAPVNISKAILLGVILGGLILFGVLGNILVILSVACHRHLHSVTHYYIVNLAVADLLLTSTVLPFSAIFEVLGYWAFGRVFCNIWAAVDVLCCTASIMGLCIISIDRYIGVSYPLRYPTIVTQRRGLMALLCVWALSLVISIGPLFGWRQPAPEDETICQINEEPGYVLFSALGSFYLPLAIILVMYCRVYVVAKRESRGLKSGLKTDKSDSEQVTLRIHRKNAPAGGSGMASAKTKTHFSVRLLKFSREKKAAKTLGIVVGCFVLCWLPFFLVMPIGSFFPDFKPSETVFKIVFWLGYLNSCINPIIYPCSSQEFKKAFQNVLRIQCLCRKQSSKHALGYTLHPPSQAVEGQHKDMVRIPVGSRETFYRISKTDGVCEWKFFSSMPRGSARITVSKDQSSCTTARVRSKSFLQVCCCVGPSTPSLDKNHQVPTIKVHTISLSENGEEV
# Outline: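 α1A-adrenergic receptor-expressing Chem-1 cells, 4 x 10^4/well overnight, loaded with FluoForte calcium dye 45 min at 37 °C then 15 min at room temperature. Compounds at 1 μM; epinephrine 20 μM added at 10 s; tamsulosin 100 nM and 1 μM as reference. Fluorescence (ex 490/em 525 nm) read for 180 s as RFU.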
# [11] = biological target: T2, Androgen receptor (Homo sapiens) (UniProt P10275); assay: Antagonist activity at AR (unknown origin) expressed in African green monkey COS7 cells at 7.5 uM after 24 hrs by dual luciferase reporter gene assay; format: cell-based
# T2 sequence (whole entry): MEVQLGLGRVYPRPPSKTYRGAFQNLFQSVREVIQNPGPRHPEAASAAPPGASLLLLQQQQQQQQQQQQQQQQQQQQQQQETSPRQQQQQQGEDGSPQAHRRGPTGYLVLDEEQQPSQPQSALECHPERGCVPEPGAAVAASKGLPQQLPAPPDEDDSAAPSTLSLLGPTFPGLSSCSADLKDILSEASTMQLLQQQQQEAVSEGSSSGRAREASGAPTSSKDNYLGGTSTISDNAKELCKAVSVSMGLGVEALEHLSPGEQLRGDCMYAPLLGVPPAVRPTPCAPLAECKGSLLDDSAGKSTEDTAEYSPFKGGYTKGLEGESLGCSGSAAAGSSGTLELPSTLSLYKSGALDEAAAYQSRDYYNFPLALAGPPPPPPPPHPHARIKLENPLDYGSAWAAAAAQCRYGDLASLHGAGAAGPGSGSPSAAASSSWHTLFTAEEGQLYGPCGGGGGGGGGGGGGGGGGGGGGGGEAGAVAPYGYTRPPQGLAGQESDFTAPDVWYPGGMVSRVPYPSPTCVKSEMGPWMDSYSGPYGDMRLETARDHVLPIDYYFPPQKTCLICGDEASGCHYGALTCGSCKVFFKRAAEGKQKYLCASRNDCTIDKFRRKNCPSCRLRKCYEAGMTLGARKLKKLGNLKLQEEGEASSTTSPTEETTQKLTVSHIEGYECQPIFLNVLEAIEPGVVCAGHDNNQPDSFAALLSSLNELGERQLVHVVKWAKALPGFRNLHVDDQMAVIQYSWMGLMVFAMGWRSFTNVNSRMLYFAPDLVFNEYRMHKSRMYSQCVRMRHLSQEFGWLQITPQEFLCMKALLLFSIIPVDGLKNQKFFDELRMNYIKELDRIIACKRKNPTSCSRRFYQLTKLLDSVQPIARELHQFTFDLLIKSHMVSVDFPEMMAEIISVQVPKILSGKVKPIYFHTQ
# Outline: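 Cos7 cells (AR-negative) transiently transfected for 8 h with pARE-E1B-LUC reporter plus pCR3.1.AR expression vector. Then in complete medium, treated with compound at 7.5 μM for 24 h; bicalutamide 3 μM as positive control. Luciferase normalized to pRL-SV40 internal control, expressed as RLU relative to control = 100%.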
# Mus musculus [12] = assay: Anti-depressant like activity in Swiss albino mouse assessed as reduction in immobility time at 60 mg/kg, po administered 60 mins prior to test measured for 5 mins by forced swim test relative to control; format: functional; design: scale not given: the % may be the effect or the level left; outline: as §2
# Mus musculus [13] = assay: Anti-depressant like activity in Swiss albino mouse assessed as reduction in immobility time at 60 mg/kg, po measured for 5 mins by tail suspension test; format: functional, organism-based; outline: as §3
smiles,measurement,setting,value
O=[N+]([O-])c1ccc(N2CCN(CCCN3CCN(c4ccc([N+](=O)[O-])cc4)CC3)CC2)cc1,EC50,LNCaP,11.8 µM
same,EC50,PC-3,> 80 µM
same,EC50,DU-145,> 80 µM
same,Activity,Rattus norvegicus [1],29%
same,Activity,Rattus norvegicus [2],Non-Toxic
same,Activity,Rattus norvegicus [3],Non-Toxic
same,Activity,Rattus norvegicus [4],Non-Toxic
same,Activity,Rattus norvegicus [5],Active
same,Activity,Mus musculus [6],69.74%
same,Activity,Mus musculus [7],Active
same,Activity,Mus musculus [8],Non-Toxic
same,Time,Mus musculus [9],120 s
Fc1ccc(N2CCN(CCN3CCN(c4ccccc4F)CC3)CC2)cc1,EC50,LNCaP,68 µM
O=[N+]([O-])c1ccc(N2CCN(CCN3CCN(c4ccc(F)cc4)CC3)CC2)cc1,EC50,LNCaP,77.9 µM
Fc1ccccc1N1CCN(CCN2CCN(c3ccccc3F)CC2)CC1,EC50,LNCaP,40 µM
Fc1ccc(N2CCN(CCCN3CCN(c4ccc(F)cc4)CC3)CC2)cc1,EC50,LNCaP,49.2 µM
O=[N+]([O-])c1ccc(N2CCN(CCN3CCN(c4ccc([N+](=O)[O-])cc4)CC3)CC2)cc1,EC50,LNCaP,25.2 µM
CC(C)C(=O)Nc1ccc([N+](=O)[O-])c(C(F)(F)F)c1 [FLUTAMIDE],EC50,LNCaP,7 µM
same,Activity,Rattus norvegicus [1],58.8%
COc1ccccc1N1CCN(CCN2CCN(c3ccc(F)cc3)CC2)CC1,EC50,LNCaP,78.7 µM
CCOc1ccccc1OCCN[C@H](C)Cc1ccc(OC)c(S(N)(=O)=O)c1,fold change (FC),[10],1.6
COc1ccccc1N1CCN(CCN2CCN(c3ccc([N+](=O)[O-])cc3)CC2)CC1,EC50,LNCaP,46.5 µM
O=[N+]([O-])c1ccc(N2CCN(CCCN3CCN(c4ccc([N+](=O)[O-])cc4C(F)(F)F)CC3)CC2)c(C(F)(F)F)c1,EC50,LNCaP,55.5 µM
c1ccc(N2CCN(CCN3CCN(c4ccccn4)CC3)CC2)nc1,EC50,LNCaP,12.4 µM
same,EC50,PC-3,> 80 µM
same,EC50,DU-145,> 80 µM
same,Activity,Rattus norvegicus [1],44%
same,Activity,Rattus norvegicus [2],Non-Toxic
same,Activity,Rattus norvegicus [3],Non-Toxic
same,Activity,Rattus norvegicus [4],Non-Toxic
same,Activity,Rattus norvegicus [5],Active
same,Activity,Mus musculus [6],16.95%
O=[N+]([O-])c1cc(C(F)(F)F)ccc1N1CCN(CCCN2CCN(c3ccc(C(F)(F)F)cc3[N+](=O)[O-])CC2)CC1,EC50,LNCaP,12.2 µM
same,Activity,[11],Active
same,EC50,PC-3,> 80 µM
same,EC50,DU-145,76.5 µM
same,Activity,Rattus norvegicus [1],51.7%
same,Activity,Rattus norvegicus [2],Non-Toxic
same,Activity,Rattus norvegicus [3],Non-Toxic
same,Activity,Rattus norvegicus [4],Non-Toxic
same,Activity,Rattus norvegicus [5],Active
same,Activity,Mus musculus [6],25.71%
CNCCC(Oc1ccc(C(F)(F)F)cc1)c1ccccc1 (stereo not drawn) [FLUOXETINE],Activity,Mus musculus [6],75.35%
CN(C)CCCN1c2ccccc2CCc2ccccc21 [IMIPRAMINE],Activity,Mus musculus [12],40.39%
same,Activity,Mus musculus [13],Active
O=[N+]([O-])c1cc(C(F)(F)F)ccc1N1CCN(CCN2CCN(c3ccc(C(F)(F)F)cc3[N+](=O)[O-])CC2)CC1,EC50,LNCaP,63.2 µM
Fc1ccccc1N1CCN(CCCN2CCN(c3ccccc3F)CC2)CC1,EC50,LNCaP,10.4 µM
same,EC50,PC-3,> 80 µM
same,EC50,DU-145,> 80 µM
same,Activity,Rattus norvegicus [1],37%
same,Activity,Rattus norvegicus [2],Non-Toxic
same,Activity,Rattus norvegicus [3],Non-Toxic
same,Activity,Rattus norvegicus [4],Non-Toxic
same,Activity,Rattus norvegicus [5],Active
same,Activity,Mus musculus [6],20.86%
COc1ccccc1N1CCN(CCN2CCN(c3ccccc3OC)CC2)CC1,EC50,LNCaP,40 µM
Fc1ccc(N2CCN(CCN3CCN(c4ccc(F)cc4)CC3)CC2)cc1,EC50,LNCaP,71.2 µM
O=[N+]([O-])c1ccc(N2CCN(CCN3CCN(c4ccc([N+](=O)[O-])cc4C(F)(F)F)CC3)CC2)c(C(F)(F)F)c1,EC50,LNCaP,72.2 µM
